Activity calls are given as the source filed them.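 The calls were made as follows: active = compounds whose mean dose-response EC50 for APJ receptor activation is under 20 micromolar; inactive = the rest.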
The compounds below were run against Apelin receptor (Homo sapiens) (UniProt P35414) (assay: apelin receptor activators, concentration-response – cell-based, luminescence, uHTS hits, dose response (AID 488748)). Details: CHO-K1 APJ PathHunter beta-arrestin.
Chain of Apelin receptor (Homo sapiens) (P35414 whole entry, looked up): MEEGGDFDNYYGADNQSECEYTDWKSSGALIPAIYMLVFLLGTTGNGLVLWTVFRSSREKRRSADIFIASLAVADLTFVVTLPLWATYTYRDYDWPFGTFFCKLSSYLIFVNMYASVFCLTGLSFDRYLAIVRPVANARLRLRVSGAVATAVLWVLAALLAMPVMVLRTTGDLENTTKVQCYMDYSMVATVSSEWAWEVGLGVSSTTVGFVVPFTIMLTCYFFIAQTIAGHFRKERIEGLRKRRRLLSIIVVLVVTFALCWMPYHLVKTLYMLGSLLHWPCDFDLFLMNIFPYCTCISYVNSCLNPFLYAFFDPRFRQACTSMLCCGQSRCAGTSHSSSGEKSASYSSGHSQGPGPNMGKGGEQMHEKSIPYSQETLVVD
In short: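 Test system: CHO-K1 APJ beta-arrestin complementation cell line. Compound: multi-dose compound series. Incubation: 90 min compound treatment at 25 °C. Measured by: beta-gal complementation luminescence. Benchmarks: Apelin-13 high control.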
For COC(=O)C1=C(Cn2cnc3ccccc32)NC(=O)NC1c1cc(C)ccc1C (stereo not given), the EC50 was > 100 µM (inactive).
For CCOC(=O)C1=C(Cn2cnc3ccccc32)NC(=O)NC1c1cc(C)ccc1C (stereo not given), the EC50 was > 100 µM (inactive).
In the case of CCCCCCc1cc2cc(-c3nnc(-c4cc(OC)c(OC)c(OC)c4)o3)c(=O)oc2cc1O, the EC50 is reported as > 100 µM (inactive).
COc1ccc(/C=N/Nc2cc(C)nc3ccc(OC)cc23)c(OC)c1 was tested, and the EC50 was > 100 µM (inactive).
Compound CC1=CC(=O)C(C(C)C)=C/C1=N/OS(=O)(=O)c1ccccc1 has an EC50 of 7.6 µM.
